Assay results as given in ChEMBL document CHEMBL1153919, “Pyrano[2,3-e]isoindol-2-ones, new angelicin heteroanalogues” (Bioorg Med Chem Lett, 2009).
Calls of active or inactive are those of the source. The calls are words filed in the database; no cut-off is given here.

Experiments:
LoVo [1] = assay: Phototoxicity against human LoVo cells exposed to irradiation with 2.5 J/cm'2 UVA light prior to 72 hrs drug exposure by MTT assay; type: functional, cell-based; conditions: light or radiation study
Procedure, shortened: (§1)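 Phototoxicity panel: NCTC-2544 keratinocytes, LoVo adenocarcinoma, K562 and Jurkat leukemia cells. Cells with compound received UVA at 2.5 or 3.75 J/cm2. Cell growth was measured by MTT after 72 h of exposure. IC50 is the concentration inhibiting growth by 50%.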

LoVo [2] = assay: Phototoxicity against human LoVo cells exposed to irradiation with 3.75 J/cm'2 UVA light prior to 72 hrs drug exposure by MTT assay; type: functional, cell-based; conditions: light or radiation study; procedure, shortened: as §1
K562 [3] = assay: Cytotoxicity against human K562 cells after 72 hrs by MTT assay; type: functional, cell-based; conditions: K562, 72 h
K562 [4] = assay: Phototoxicity against human K562 cells exposed to irradiation with 2.5 J/cm'2 UVA light prior to 72 hrs drug exposure by MTT assay; type: functional, cell-based; conditions: K562, light or radiation study; procedure, shortened: as §1
K562 [5] = assay: Phototoxicity against human K562 cells exposed to irradiation with 3.75 J/cm'2 UVA light prior to 72 hrs drug exposure by MTT assay; type: functional, cell-based; conditions: K562, light or radiation study; procedure, shortened: as §1
Jurkat [6] = assay: Cytotoxicity against human Jurkat cells after 72 hrs by MTT assay; type: functional, cell-based
Jurkat [7] = assay: Phototoxicity against human Jurkat cells exposed to irradiation with 2.5 J/cm'2 UVA light prior to 72 hrs drug exposure by MTT assay; type: functional, cell-based; conditions: light or radiation study; procedure, shortened: as §1
Jurkat [8] = assay: Phototoxicity against human Jurkat cells exposed to irradiation with 3.75 J/cm'2 UVA light prior to 72 hrs drug exposure by MTT assay; type: functional, cell-based; conditions: light or radiation study; procedure, shortened: as §1
[9] = Cytotoxicity against human NCTC-2544 cells after 72 hrs by MTT assay; type: cell-based; conditions: NCTC-2544, 72 h
[10] = Phototoxicity against human NCTC-2544 cells exposed to irradiation with 2.5 J/cm'2 UVA light prior to 72 hrs drug exposure by MTT assay; type: cell-based; conditions: NCTC-2544, light or radiation study; procedure, shortened: as §1
[11] = Phototoxicity against human NCTC-2544 cells exposed to irradiation with 3.75 J/cm'2 UVA light prior to 72 hrs drug exposure by MTT assay; type: cell-based; conditions: NCTC-2544, light or radiation study; procedure, shortened: as §1
LoVo [12] = assay: Cytotoxicity against human LoVo cells after 72 hrs by MTT assay; type: functional, cell-based
Jurkat [13] = assay: Cell cycle arrest in 2.5 J/cm'2 UVA light irradiated human Jurkat cells assessed as accumulation at G1 phase at 5 uM after 24 hrs by DNA cytometry; type: functional
Procedure, shortened: (§2)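 Jurkat (T-cell leukemia) cells were UVA-irradiated at 2.5 J/cm2 in the presence of 5 µM compound. DNA content was analysed by flow cytometry 24 h after irradiation. Controls were non-irradiated cells and cells irradiated without compound. A representative experiment is shown, repeated two times.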

Jurkat [14] = assay: Cell cycle arrest in 2.5 J/cm'2 UVA light irradiated human Jurkat cells assessed as accumulation at G2/M phase at 5 uM after 24 hrs by DNA cytometry; type: functional; procedure, shortened: as §2
Jurkat [15] = assay: Cell cycle arrest in 2.5 J/cm'2 UVA light irradiated human Jurkat cells assessed as accumulation at S phase at 5 uM after 24 hrs by DNA cytometry; type: functional; procedure, shortened: as §2
Jurkat [16] = assay: Cell cycle arrest in 2.5 J/cm'2 UVA light irradiated human Jurkat cells assessed as accumulation at subG1 phase at 5 uM after 24 hrs by DNA cytometry; type: functional; procedure, shortened: as §2
Jurkat [17] = assay: Induction of lipid peroxidation in 2.5 J/cm'2 UVA light irradiated human Jurkat cells at 5 uM by TBARS test; type: functional, cell-based
Jurkat [18] = assay: Induction of lipid peroxidation in 2.5 J/cm'2 UVA light irradiated human Jurkat cells at 10 uM by TBARS test; type: functional, cell-based
Jurkat [19] = assay: Induction of lipid peroxidation in 2.5 J/cm'2 UVA light irradiated human Jurkat cells at 20 uM by TBARS test; type: functional, cell-based

Compound | IC50 (LoVo [1]) | IC50 (LoVo [2]) | IC50 (K562 [3]) | IC50 (K562 [4]) | IC50 (K562 [5]) | IC50 (Jurkat [6]) | IC50 (Jurkat [7]) | IC50 (Jurkat [8]) | IC50 [9] | IC50 [10] | IC50 [11] | IC50 (LoVo [12]) | Activity (Jurkat [13]) | Activity (Jurkat [14]) | Activity (Jurkat [15]) | Activity (Jurkat [16]) | Activity (Jurkat [17]) | Activity (Jurkat [18]) | Activity (Jurkat [19])
Cn1cc2c(c1)-c1oc(=O)ccc1CC2 | > 20 µM | > 20 µM | > 20 µM | > 20 µM | > 20 µM | > 20 µM | > 20 µM | > 20 µM | > 20 µM | > 20 µM | > 20 µM | > 20 µM |  |  |  |  |  |  | 
CCOC(=O)c1c2c(c(C)n1Cc1ccccc1)-c1oc(=O)c(C(=O)OC)cc1CC2 | 7.7 µM | 7.3 µM | > 20 µM | 6.1 µM | 2.7 µM | > 20 µM | 8.4 µM | 3.7 µM | > 20 µM | 14 µM | 10 µM | > 20 µM | 44.7% | 11.7% | 44.2% | 14.8% | Active | Active | Active
O=c1ccc2c(o1)-c1cn(Cc3ccccc3)cc1CC2 | > 20 µM | > 20 µM | > 20 µM | > 20 µM | > 20 µM | > 20 µM | > 20 µM | > 20 µM | > 20 µM | > 20 µM | > 20 µM | > 20 µM |  |  |  |  |  |  | 
CCOC(=O)c1cc2c(oc1=O)-c1c(c(C(=O)OCC)n(Cc3ccc(C)cc3)c1C)CC2 | > 20 µM | 15 µM | > 20 µM | 13.5 µM | 9.3 µM | > 20 µM | 16.1 µM | 12.8 µM | > 20 µM | > 20 µM | 17 µM | > 20 µM |  |  |  |  |  |  | 
CCOC(=O)c1cc2ccc3c(C(=O)OCC)n(C)c(C)c3c2oc1=O | 16.2 µM | 6.7 µM | > 20 µM | > 20 µM | > 20 µM | > 20 µM | > 20 µM | > 20 µM | > 20 µM | > 20 µM | > 20 µM | > 20 µM |  |  |  |  |  |  | 
CCOC(=O)c1cc2c(oc1=O)-c1cn(Cc3ccccc3)cc1CC2 | > 20 µM | > 20 µM | > 20 µM | > 20 µM | > 20 µM | > 20 µM | > 20 µM | > 20 µM | > 20 µM | > 20 µM | > 20 µM | > 20 µM |  |  |  |  |  |  | 
CCOC(=O)c1c2c(c(C)n1Cc1ccc(OC)cc1)-c1oc(=O)c(C(=O)OC)cc1CC2 | > 20 µM | > 20 µM | > 20 µM | > 20 µM | 12.6 µM | > 20 µM | > 20 µM | 11.8 µM | > 20 µM | > 20 µM | > 20 µM | > 20 µM |  |  |  |  |  |  | 
COc1c2occc2cc2ccc(=O)oc12 [METHOXSALEN] |  |  | > 20 µM |  |  | > 20 µM |  |  | > 20 µM | 5.5 µM |  | > 20 µM |  |  |  |  |  |  | 
CCOC(=O)c1cc2c(oc1=O)-c1c(cn(Cc3ccccc3)c1C)CC2 | > 20 µM | > 20 µM | > 20 µM | > 20 µM | > 20 µM | > 20 µM | > 20 µM | > 20 µM | > 20 µM | > 20 µM | > 20 µM | > 20 µM |  |  |  |  |  |  | 
CCOC(=O)c1cc2c(oc1=O)-c1c(c(C(=O)OCC)n(Cc3ccc(OC)cc3)c1C)CC2 | > 20 µM | > 20 µM | > 20 µM | > 20 µM | 14 µM | > 20 µM | > 20 µM | 13.5 µM | > 20 µM | > 20 µM | > 20 µM | > 20 µM |  |  |  |  |  |  | 
O=c1ccc2ccc3occc3c2o1 [ANGELICIN] |  |  | > 20 µM |  |  | > 20 µM |  |  | > 20 µM | 4.2 µM |  | > 20 µM |  |  |  |  |  |  | 
CCOC(=O)c1cc2ccc3c(C(=O)OCC)[nH]c(C)c3c2oc1=O | > 20 µM | 17.8 µM | > 20 µM | > 20 µM | > 20 µM | > 20 µM | > 20 µM | > 20 µM | > 20 µM | > 20 µM | > 20 µM | > 20 µM |  |  |  |  |  |  | 
CCOC(=O)c1cc2c(oc1=O)-c1cn(-c3ccccc3)cc1CC2 | > 20 µM | > 20 µM | > 20 µM | > 20 µM | > 20 µM | > 20 µM | > 20 µM | > 20 µM | > 20 µM | > 20 µM | > 20 µM | > 20 µM |  |  |  |  |  |  | 
CCOC(=O)c1c2c(c(C)n1Cc1ccc(C)cc1)-c1oc(=O)c(C(=O)OC)cc1CC2 | > 20 µM | > 20 µM | > 20 µM | > 20 µM | 16.6 µM | > 20 µM | > 20 µM | 17.8 µM | > 20 µM | > 20 µM | > 20 µM | > 20 µM |  |  |  |  |  |  | 
CCOC(=O)c1cc2c(oc1=O)-c1cn(C)cc1CC2 | > 20 µM | > 20 µM | > 20 µM | > 20 µM | > 20 µM | > 20 µM | > 20 µM | > 20 µM | > 20 µM | > 20 µM | > 20 µM | > 20 µM |  |  |  |  |  |  | 
CCOC(=O)c1cc2c(oc1=O)-c1c(c(C(=O)OCC)n(Cc3ccccc3)c1C)CC2 | 10.5 µM | 9.6 µM | > 20 µM | 7.5 µM | 7.3 µM | > 20 µM | 8.2 µM | 7.2 µM | > 20 µM | 14.6 µM | 10.9 µM | > 20 µM | 44.7% | 17.7% | 37.6% | 17.2% | Active | Active | Active
CCOC(=O)c1cc2c(oc1=O)-c1c(c(C(=O)OCC)n(C)c1C)CC2 | > 20 µM | 11.1 µM | > 20 µM | 13.9 µM | 13.1 µM | > 20 µM | 15.4 µM | 15.2 µM | > 20 µM | > 20 µM | > 20 µM | > 20 µM |  |  |  |  |  |  | 
CCOC(=O)c1[nH]c(C)c2c1CCc1cc(C(=O)OCC)c(=O)oc1-2 | > 20 µM | > 20 µM | > 20 µM | > 20 µM | > 20 µM | > 20 µM | > 20 µM | > 20 µM | > 20 µM | > 20 µM | > 20 µM | > 20 µM |  |  |  |  |  |  | 
Cn1cc2c(c1)-c1oc(=O)c(C(=O)O)cc1CC2 | > 20 µM | > 20 µM | > 20 µM | > 20 µM | > 20 µM | > 20 µM | > 20 µM | > 20 µM | > 20 µM | > 20 µM | > 20 µM | > 20 µM |  |  |  |  |  |  | 
